The source made the active and inactive calls. No cut-off for these calls is given here.
Columns and labels:
[1] = target: Vascular endothelial growth factor receptor 2 (Homo sapiens) (UniProt P35968); assay: Inhibition of human KDR using […] as substrate at 1 uM measured after 20 mins at 30 degC by liquid scintillation counting method in presence of [gamma-32P]-ATP
[2] = organism: Homo sapiens; assay: Inhibition of human PI3K using phosphatidylinositol 4,5-diphosphate as substrate at 1 uM measured after 20 mins at 30 degC by liquid scintillation counting method in presence of [gamma-32P]-ATP
[3] = target: Proto-oncogene tyrosine-protein kinase Src (Homo sapiens) (UniProt P12931); assay: Inhibition of human Src using myelin basic protein as substrate at 1 uM measured after 20 mins at 30 degC by liquid scintillation counting method in presence of [gamma-32P]-ATP
Chain of Proto-oncogene tyrosine-protein kinase Src (Homo sapiens) (P12931 2-536 limits assumed): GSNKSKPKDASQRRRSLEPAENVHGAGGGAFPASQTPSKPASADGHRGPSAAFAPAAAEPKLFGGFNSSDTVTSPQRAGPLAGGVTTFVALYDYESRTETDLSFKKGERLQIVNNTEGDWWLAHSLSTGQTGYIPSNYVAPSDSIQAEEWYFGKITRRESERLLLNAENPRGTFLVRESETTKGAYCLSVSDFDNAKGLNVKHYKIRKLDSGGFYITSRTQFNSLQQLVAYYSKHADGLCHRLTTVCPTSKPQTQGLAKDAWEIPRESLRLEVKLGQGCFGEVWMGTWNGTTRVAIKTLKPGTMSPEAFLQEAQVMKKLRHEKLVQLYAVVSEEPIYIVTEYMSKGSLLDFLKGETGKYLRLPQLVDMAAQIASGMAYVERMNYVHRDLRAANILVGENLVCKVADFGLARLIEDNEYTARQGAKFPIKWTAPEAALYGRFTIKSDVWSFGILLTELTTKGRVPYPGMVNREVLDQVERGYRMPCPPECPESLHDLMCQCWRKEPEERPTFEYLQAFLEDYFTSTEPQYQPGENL

[4] = target: Serine/threonine-protein kinase mTOR (Homo sapiens) (UniProt P42345); assay: Inhibition of human mTOR using PHAS-1 as substrate at 1 uM measured after 20 mins at 30 degC by liquid scintillation counting method in presence of [gamma-32P]-ATP
[5] = target: Tyrosine-protein kinase ABL1 (Homo sapiens) (UniProt P00519); assay: Inhibition of human Abl1 using myelin basic protein as substrate at 1 uM measured after 20 mins at 30 degC by liquid scintillation counting method in presence of [gamma-32P]-ATP
Chain of Tyrosine-protein kinase ABL1 (Homo sapiens) (P00519 whole entry): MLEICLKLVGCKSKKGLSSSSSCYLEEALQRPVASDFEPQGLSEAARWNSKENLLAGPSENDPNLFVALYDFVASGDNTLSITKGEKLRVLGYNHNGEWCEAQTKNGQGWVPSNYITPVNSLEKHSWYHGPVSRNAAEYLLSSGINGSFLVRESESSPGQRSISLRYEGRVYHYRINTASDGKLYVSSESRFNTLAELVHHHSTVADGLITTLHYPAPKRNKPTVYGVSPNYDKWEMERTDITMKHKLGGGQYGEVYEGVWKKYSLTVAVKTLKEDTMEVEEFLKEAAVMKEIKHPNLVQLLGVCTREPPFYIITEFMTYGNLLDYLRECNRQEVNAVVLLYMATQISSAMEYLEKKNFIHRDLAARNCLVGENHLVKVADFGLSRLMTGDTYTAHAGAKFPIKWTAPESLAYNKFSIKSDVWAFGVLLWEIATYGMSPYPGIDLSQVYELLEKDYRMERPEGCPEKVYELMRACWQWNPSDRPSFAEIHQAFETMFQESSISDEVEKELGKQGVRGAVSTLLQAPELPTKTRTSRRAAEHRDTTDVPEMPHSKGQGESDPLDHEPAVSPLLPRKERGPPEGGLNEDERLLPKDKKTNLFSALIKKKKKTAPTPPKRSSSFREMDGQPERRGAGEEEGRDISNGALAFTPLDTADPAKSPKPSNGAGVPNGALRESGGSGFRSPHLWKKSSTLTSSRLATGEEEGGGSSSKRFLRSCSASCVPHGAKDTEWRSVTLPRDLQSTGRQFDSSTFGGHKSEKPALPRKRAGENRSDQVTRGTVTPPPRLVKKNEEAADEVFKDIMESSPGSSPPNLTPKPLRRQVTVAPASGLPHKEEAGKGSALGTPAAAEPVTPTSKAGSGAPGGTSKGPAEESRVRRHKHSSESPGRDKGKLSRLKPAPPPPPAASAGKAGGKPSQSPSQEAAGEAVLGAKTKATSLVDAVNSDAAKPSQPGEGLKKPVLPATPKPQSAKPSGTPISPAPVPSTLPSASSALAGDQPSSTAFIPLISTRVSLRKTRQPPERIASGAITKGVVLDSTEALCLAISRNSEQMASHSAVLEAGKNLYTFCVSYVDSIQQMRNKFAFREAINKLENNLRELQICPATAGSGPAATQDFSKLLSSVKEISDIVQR

[6] = target: Platelet-derived growth factor receptor beta (Homo sapiens) (UniProt P09619); assay: Inhibition of human PDGFR-beta at 1 uM measured after 20 mins at 30 degC by liquid scintillation counting method in presence of [gamma-32P]-ATP
Chain of Platelet-derived growth factor receptor beta (Homo sapiens) (P09619 whole entry): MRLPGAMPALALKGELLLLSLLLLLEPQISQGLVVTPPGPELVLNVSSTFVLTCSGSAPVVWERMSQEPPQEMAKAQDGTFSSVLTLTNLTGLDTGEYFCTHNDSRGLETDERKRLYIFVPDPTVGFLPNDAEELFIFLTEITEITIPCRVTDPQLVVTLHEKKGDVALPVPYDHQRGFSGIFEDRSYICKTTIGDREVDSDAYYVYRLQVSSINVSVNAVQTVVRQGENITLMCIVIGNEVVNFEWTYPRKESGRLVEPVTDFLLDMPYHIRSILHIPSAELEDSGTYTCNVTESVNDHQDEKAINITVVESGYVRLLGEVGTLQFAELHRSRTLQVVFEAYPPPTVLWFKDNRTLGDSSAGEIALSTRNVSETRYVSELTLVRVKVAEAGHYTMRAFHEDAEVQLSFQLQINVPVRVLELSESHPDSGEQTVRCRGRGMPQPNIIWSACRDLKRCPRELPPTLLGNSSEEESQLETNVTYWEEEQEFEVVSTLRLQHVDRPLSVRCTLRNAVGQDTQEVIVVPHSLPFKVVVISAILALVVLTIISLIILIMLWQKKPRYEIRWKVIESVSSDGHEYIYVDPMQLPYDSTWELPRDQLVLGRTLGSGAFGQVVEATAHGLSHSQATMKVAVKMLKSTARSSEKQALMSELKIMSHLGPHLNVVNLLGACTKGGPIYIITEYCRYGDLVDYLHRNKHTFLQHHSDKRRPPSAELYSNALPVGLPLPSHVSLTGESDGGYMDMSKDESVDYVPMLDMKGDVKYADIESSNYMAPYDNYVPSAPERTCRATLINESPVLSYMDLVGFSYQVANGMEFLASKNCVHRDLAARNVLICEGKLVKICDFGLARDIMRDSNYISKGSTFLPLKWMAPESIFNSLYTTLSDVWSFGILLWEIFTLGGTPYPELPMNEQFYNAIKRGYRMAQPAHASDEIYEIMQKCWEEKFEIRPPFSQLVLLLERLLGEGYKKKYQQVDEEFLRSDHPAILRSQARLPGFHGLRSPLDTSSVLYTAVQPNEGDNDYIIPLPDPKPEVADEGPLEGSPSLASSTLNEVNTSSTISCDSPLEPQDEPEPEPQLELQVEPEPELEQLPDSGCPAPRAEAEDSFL

[7] = target: Fibroblast growth factor receptor 1 (Homo sapiens) (UniProt P11362); assay: Inhibition of human FGFR1 using myelin basic protein as substrate at 1 uM measured after 20 mins at 30 degC by liquid scintillation counting method in presence of [gamma-32P]-ATP
Chain of Fibroblast growth factor receptor 1 (Homo sapiens) (P11362 22-822 limits assumed): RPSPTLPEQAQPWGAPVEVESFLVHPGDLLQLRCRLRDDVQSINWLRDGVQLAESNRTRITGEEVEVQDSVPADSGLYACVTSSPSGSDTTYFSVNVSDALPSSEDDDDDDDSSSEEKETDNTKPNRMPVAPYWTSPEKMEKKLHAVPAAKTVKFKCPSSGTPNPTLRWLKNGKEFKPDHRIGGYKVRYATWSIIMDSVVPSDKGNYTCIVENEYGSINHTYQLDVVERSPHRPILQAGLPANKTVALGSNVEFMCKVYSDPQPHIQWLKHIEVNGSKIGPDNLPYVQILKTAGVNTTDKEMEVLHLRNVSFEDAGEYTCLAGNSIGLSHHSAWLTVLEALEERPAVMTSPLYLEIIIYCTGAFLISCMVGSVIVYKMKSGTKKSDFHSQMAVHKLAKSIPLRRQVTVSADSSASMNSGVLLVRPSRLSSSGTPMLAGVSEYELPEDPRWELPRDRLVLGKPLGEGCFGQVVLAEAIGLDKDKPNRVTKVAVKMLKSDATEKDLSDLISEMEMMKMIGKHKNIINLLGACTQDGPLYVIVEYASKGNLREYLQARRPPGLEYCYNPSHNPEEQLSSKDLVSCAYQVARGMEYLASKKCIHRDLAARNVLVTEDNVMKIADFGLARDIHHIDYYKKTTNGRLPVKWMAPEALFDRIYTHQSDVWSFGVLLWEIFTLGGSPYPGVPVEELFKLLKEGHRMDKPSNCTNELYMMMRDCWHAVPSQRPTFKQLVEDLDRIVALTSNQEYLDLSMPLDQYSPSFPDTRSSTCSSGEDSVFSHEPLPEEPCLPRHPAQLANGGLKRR

[8] = Reduction of COL1A1 mRNA expression in healthy human ISEMF at 1 uM by RT-PCR analysis; assay type: functional
How it was run: (§1)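 HSCs or ISEMFs were treated with compound for 24 h. Total RNA was extracted and DNase I-treated, then used for quantitative PCR of the target transcript. Values were normalized to 18S rRNA and relative change was calculated by the ΔΔCT method. Triplicate per isolated cell batch.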

[9] = Reduction of FN1 mRNA expression in healthy human ISEMF at 1 uM by RT-PCR analysis; assay type: functional; how it was run: as §1
[10] = Reduction of FN1 mRNA expression in human HSC cells at 1 uM by RT-PCR analysis; assay type: functional, cell-based; how it was run: as §1
[11] = Reduction of TIMP1 mRNA expression in healthy human ISEMF at 1 uM by RT-PCR analysis; assay type: functional; how it was run: as §1
[12] = organism: Homo sapiens; assay: Antiproliferative activity against VEGF induced healthy human ISEMF at 1 uM after 72 hrs by carboxyfluorescein diacetate succinimidyl ester dye-based FACS flow cytometric method; assay type: functional
How it was run: (§2)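 Primary human HSCs (from collagenase/pronase digests of non-pathological liver, Percoll gradient) or ISEMFs (from collagenase-digested gut biopsies, CD90-checked) were CFSE-loaded for 10 min at 37 °C in PBS with 0.1% BSA. Loading was quenched with 5 volumes of ice-cold medium. After 16 h, cells were washed and given compound plus 1 ng/ml VEGF for 72 h. Read-out was dye partitioning by flow cytometry, as % CFSE-positive cells. Duplicate per cell batch; mean ± SE.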

[13] = Cytotoxicity against healthy human ISEMF assessed as cell viability at 1 uM after 72 hrs by MTT assay
How it was run: (§3)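 MTT viability in primary human HSCs or ISEMFs seeded at 2 × 10³ cells/well. Cells were exposed to compound for 72 h, then to MTT 0.50 mg/ml for 4 h. Viability is expressed as % of the respective untreated cells. Triplicate per isolated cell batch.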

[14] = organism: Homo sapiens; assay: Antiproliferative activity against VEGF induced crohn's disease patient isolated ISEMF at 1 uM after 72 hrs by carboxyfluorescein diacetate succinimidyl ester dye-based FACS flow cytometric method; assay type: functional; how it was run: as §2
[15] = Reduction of TIMP1 mRNA expression in human HSC cells at 1 uM by RT-PCR analysis; assay type: functional, cell-based; how it was run: as §1
[16] = system: HSC; assay: Antiproliferative activity against VEGF induced human HSC cells at 1 uM after 72 hrs by carboxyfluorescein diacetate succinimidyl ester dye-based FACS flow cytometric method; assay type: functional, cell-based; how it was run: as §2
[17] = Cytotoxicity against human HSC cells assessed as cell viability at 1 uM after 72 hrs by MTT assay; assay type: cell-based; how it was run: as §3
[18] = Cytotoxicity against crohn's disease patient isolated ISEMF assessed as cell viability at 1 uM after 72 hrs by MTT assay; conditions: human; how it was run: as §3
[19] = Reduction of COL1A1 mRNA expression in healthy human HSC cells at 1 uM by RT-PCR analysis; assay type: functional, cell-based; how it was run: as §1
[20] = Reduction of COL1A1 mRNA expression in crohn's disease patient isolated ISEMF at 1 uM by RT-PCR analysis; assay type: functional; conditions: Homo sapiens; how it was run: as §1
[21] = Reduction of TIMP1 mRNA expression in crohn's disease patient isolated ISEMF at 1 uM by RT-PCR analysis; assay type: functional; conditions: Homo sapiens; how it was run: as §1
[22] = Reduction of FN1 mRNA expression in crohn's disease patient isolated ISEMF at 1 uM by RT-PCR analysis; assay type: functional; conditions: Homo sapiens; how it was run: as §1
[23] = target: T1, MAP kinase p38 (Homo sapiens) (UniProt O15264+Q15759+Q16539+P53778); assay: Inhibition of p38 MAPK phosphorylation in crohn's disease patient isolated ISEMF at 1 uM after 4 hrs by western blotting analysis
How it was run: (§4)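 Primary human cells were treated with compound for 4 h. Lysates were made in RIPA buffer with phosphatase and protease inhibitors and cleared by centrifugation. Proteins were run on 10% SDS-PAGE and blotted to nitrocellulose. Blots were probed for phospho-p38 MAPK with an HRP secondary and ECL detection, then reprobed for total p38 MAPK as loading control. Duplicate experiments.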

[24] = target: T1, MAP kinase p38 (Homo sapiens); assay: Inhibition of p38 MAPK phosphorylation in human HSC cells at 1 uM after 4 hrs by western blotting analysis; assay type: cell-based; how it was run: as §4

Chain of Vascular endothelial growth factor receptor 2 (Homo sapiens) (P35968 whole entry): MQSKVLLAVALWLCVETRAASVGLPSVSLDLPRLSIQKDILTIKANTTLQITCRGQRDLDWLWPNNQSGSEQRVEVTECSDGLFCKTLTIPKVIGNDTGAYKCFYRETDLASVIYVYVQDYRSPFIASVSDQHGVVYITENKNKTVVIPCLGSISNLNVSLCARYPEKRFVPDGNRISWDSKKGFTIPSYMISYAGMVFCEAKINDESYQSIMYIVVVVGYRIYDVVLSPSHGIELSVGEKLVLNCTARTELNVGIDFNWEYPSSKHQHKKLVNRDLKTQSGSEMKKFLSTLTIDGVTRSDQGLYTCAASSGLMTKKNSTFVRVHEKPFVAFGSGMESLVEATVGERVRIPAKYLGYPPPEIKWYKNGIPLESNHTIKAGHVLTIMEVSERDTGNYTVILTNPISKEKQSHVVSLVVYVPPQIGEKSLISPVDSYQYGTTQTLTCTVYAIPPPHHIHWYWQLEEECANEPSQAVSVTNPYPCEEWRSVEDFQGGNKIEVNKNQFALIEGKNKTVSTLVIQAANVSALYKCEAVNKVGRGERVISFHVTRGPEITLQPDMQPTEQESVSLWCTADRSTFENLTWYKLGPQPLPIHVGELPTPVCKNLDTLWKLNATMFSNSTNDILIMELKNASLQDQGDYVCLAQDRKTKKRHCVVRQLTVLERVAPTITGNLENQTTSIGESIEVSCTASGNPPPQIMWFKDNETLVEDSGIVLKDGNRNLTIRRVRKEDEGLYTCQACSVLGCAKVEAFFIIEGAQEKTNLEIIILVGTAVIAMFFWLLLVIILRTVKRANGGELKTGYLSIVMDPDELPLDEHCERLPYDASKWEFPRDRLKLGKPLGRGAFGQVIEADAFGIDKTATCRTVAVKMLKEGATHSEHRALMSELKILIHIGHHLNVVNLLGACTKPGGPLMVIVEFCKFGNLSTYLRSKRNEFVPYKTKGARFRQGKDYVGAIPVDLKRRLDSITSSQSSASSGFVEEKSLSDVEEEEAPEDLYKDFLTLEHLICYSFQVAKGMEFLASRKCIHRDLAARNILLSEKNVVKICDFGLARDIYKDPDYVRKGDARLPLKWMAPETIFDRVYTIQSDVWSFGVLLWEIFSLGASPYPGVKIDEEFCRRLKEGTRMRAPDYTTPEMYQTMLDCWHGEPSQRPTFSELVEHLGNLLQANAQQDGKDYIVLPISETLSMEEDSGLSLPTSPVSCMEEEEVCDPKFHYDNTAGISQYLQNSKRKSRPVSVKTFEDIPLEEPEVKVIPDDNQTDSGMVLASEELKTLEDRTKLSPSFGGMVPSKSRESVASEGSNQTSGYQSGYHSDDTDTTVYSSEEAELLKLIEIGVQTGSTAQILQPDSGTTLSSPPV

| inhibition [1] | inhibition [2] | inhibition [3] | inhibition [4] | inhibition [5] | inhibition [6] | inhibition [7] | Compound | Activity [8] | Activity [9] | Activity [10] | Activity [11] | Activity [13] | Activity [15] | Activity [17] | Activity [18] | Activity [19] | Activity [20] | Activity [21] | Activity [22] | other results |
| --- | --- | --- | --- | --- | --- | --- | --- | --- | --- | --- | --- | --- | --- | --- | --- | --- | --- | --- | --- | --- |
| 25% | 0% | 0% | 10% | 4% | 4% | 6% | O=c1c2cc3c(cc2ncn1Cc1ccc(-c2ccccc2)cc1)OCO3 |  |  |  |  |  |  |  |  |  |  |  |  |  |
| 27% | 7% | 0% | 17% | 0% | 45% | 1% | O=c1c2cc3c(cc2ncn1Cc1ccc(Br)cc1)OCO3 | inactive | inactive | inactive | inactive | Non-toxic | inactive | Non-toxic | Non-toxic | inactive | inactive | inactive | inactive | Activity [12]: Active; Activity [14]: Active; Activity [16]: Active |
| 45% | 25% | 5% | 37% | 0% | 13% | 10% | O=c1c2cc3c(cc2ncn1Cc1ccc(-c2ccccc2)cc1)OCCO3 | Active |  |  |  | Non-toxic |  | Non-toxic | Non-toxic | Active | Active |  |  |  |
| 35% | 0% | 0% | 0% | 0% | 0% | 8% | O=c1c2cc3c(cc2ncn1Cc1cccc(-c2ccccc2)c1)OCO3 | Active |  |  |  | Non-toxic |  | Non-toxic | Non-toxic | Active | Active |  |  |  |
| 35% | 17% | 0% | 23% | 0% | 1% | 18% | O=C(Cn1cnc2cc3c(cc2c1=O)OCCO3)c1ccc(Br)cc1 | Active |  |  |  | Non-toxic |  | Non-toxic | Non-toxic | Active | Active |  |  |  |
| 36% | 35% | 0% | 2% | 0% | 4% | 18% | O=C(Cn1cnc2cc3c(cc2c1=O)OCCO3)c1cccc(Br)c1 | Active |  |  |  | Non-toxic |  | Non-toxic | Non-toxic | Active | Active |  |  | inhibition [23]: Active; inhibition [24]: Active |
| 26% | 0% | 0% | 1% | 1% | 0% | 5% | O=c1c2cc3c(cc2ncn1CC(O)c1cccc(Cl)c1)OCCO3 (stereo not drawn) | inactive | inactive | inactive | inactive | Non-toxic | inactive | Non-toxic | Non-toxic | inactive | inactive | inactive | inactive |  |
| 53% | 0% | 4% | 17% | 0% | 1% | 7% | COc1cc2ncn(CC(=O)c3ccc(Br)cc3)c(=O)c2cc1OC |  | inactive | Active | inactive | Non-toxic | Active | Non-toxic | Non-toxic |  |  | Active | Active |  |
|  | 18% | 16% | 49% | 25% | 72% | 31% | Clc1ccc(Nc2nnc(Cc3ccncc3)c3ccccc23)cc1 [VATALANIB] | Active | inactive | Active | inactive | Toxic | Active | Toxic | Toxic | Active | Active | Active | Active |  |
| 12% | 0% | 0% | 13% | 0% | 1% | 1% | O=c1c2cc3c(cc2ncn1Cc1ccc(Br)cc1)OCCO3 |  |  |  |  |  |  |  |  |  |  |  |  |  |
| 33% | 21% | 0% | 34% | 0% | 4% | 13% | COc1cc2ncn(Cc3cccc(-c4ccccc4)c3)c(=O)c2cc1OC |  |  |  |  |  |  |  |  |  |  |  |  |  |
| 25% | 0% | 0% | 25% | 0% | 0% | 14% | COc1cc2ncn(Cc3ccc(Br)cc3)c(=O)c2cc1OC |  |  |  |  |  |  |  |  |  |  |  |  |  |
| 31% | 15% | 0% | 18% | 0% | 22% | 11% | COc1cc2ncn(Cc3cccc(Br)c3)c(=O)c2cc1OC | inactive | inactive | inactive | inactive | Non-toxic | inactive | Non-toxic | Non-toxic | inactive | inactive | inactive | inactive |  |
| 12% | 28% | 0% | 28% | 0% | 0% | 7% | O=c1c2cc3c(cc2ncn1Cc1cccc(Br)c1)OCCO3 |  |  |  |  |  |  |  |  |  |  |  |  |  |

— ChEMBL document CHEMBL3792341, “Substituted quinazolinones as kinase inhibitors endowed with anti-fibrotic properties” (Eur J Med Chem, 2016)
